Drawing on ChEMBL document CHEMBL4261521, “Synthesis of benzo[d]thiazole-hydrazone analogues: molecular docking and SAR studies of potential H+/K+ ATPase inhibitors and anti-inflammatory agents” (Medchemcomm, 2017), this text covers IC50 for 32 compounds.

One may read the IC50 as the concentration that inhibits the measured activity by half.

For one experiment, the system named is Erythrocyte. The experiment is described as follows: Anti-inflammatory activity in human RBC assessed as inhibition of hypotonic solution-induced hemolysis after 10 mins by spectrophotometric method. The class given is functional, cell-based. The method in brief: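 Heparinized blood from one healthy donor (no NSAIDs for 2 weeks), washed in 0.9% saline, made into 40% (v/v) RBC stock in 10 mM sodium phosphate/154 mM NaCl, pH 7.4. Stock mixed with hypotonic buffer (50 mM NaCl, 10 mM phosphate, pH 7.4) plus sample at 20–100 μg mL–1. Incubated at room temperature, centrifuged, supernatant absorbance at 540 nm, % haemolysis inhibition versus blank.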

Experiment [1] in a line: Inhibition of H+/K+-ATPase in sheep stomach parietal cells assessed as reduction in inorganic phosphate liberation using ATP as substrate measured after 10 to 15 mins. Particulars: Ovis aries. The method in brief:
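Enzyme came from sheep fundic mucosal scrapings, homogenized in sucrose/EGTA/Hepes-Tris buffer pH 7.4, then subcellular fractionation. Basal medium: 2 mmol L–1 ATP, 50 mmol L–1 Tris-HCl pH 7.5, with K+ and HCO3 stimulation. Reaction started with ATP, run at 37 °C and stopped with cold 20% TCA. Released Pi read by Fiske–Subbarow at 660 nm. Values are means of three determinations.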

SMILES strings stand for the structures. Converted amounts (≈) assume the structure as drawn.

Take `Cc1cccc2nc(N/N=C\c3ccc(Cl)cc3Cl)sc12`: the IC50 amounted to 18.2 µg/mL (≈ 54 µM) with Erythrocyte and 68.9 µg/mL (≈ 205 µM) in experiment [1]. The like results for `Cc1cccc2nc(N/N=C/c3cccs3)sc12` were, in that order, 28.7 µg/mL (≈ 105 µM) and 30.4 µg/mL (≈ 111 µM).

Regarding `Cc1cccc2nc(N/N=C/CC(C)C)sc12`, the IC50 was 90.7 µg/mL (≈ 367 µM) in the experiment on Erythrocyte and 82.2 µg/mL (≈ 332 µM) in experiment [1]. For the compound `COc1ccc(/C=N\Nc2nc3cccc(C)c3s2)cc1Br`, the IC50 with Erythrocyte turned out to be 58.6 µg/mL (≈ 156 µM); in experiment [1], 54.4 µg/mL (≈ 145 µM). Take `COc1cc(/C=N\Nc2nc3cccc(C)c3s2)cc(Br)c1O`: the results for the IC50 (with Erythrocyte; in experiment [1]) were 56.4 µg/mL (≈ 144 µM) and 42.1 µg/mL (≈ 107 µM), respectively.

Consider `Cc1cccc2nc(N/N=C\c3cc(O)c(O)c(O)c3)sc12`, for which the IC50 in the experiment with Erythrocyte came to 68.6 µg/mL (≈ 217 µM); in experiment [1], 8.99 µg/mL (≈ 28.5 µM). With `COc1cc(/C=N\Nc2nc3cccc(C)c3s2)cc(OC)c1OC`, the IC50 is 74.6 µg/mL (≈ 209 µM) in the experiment with Erythrocyte and 12.8 µg/mL (≈ 35.7 µM) in experiment [1]. On to `Cc1cccc2nc(N/N=C\c3ccc([N+](=O)[O-])cc3)sc12`, for which the IC50 was 24.1 µg/mL (≈ 77.1 µM) in the experiment on Erythrocyte and 72.2 µg/mL (≈ 231 µM) in experiment [1]. On to `COc1ccc(/C=N\Nc2nc3cccc(C)c3s2)cc1O`, for which the IC50 in the experiment on Erythrocyte is 56.2 µg/mL (≈ 179 µM); in experiment [1], 26.2 µg/mL (≈ 83.6 µM). Taken in the same sequence, the figures for `Cc1cccc2nc(N/N=C/c3ccco3)sc12` were 50.1 µg/mL (≈ 195 µM) and 38.3 µg/mL (≈ 149 µM). On to `Cc1cccc2nc(N/N=C/c3ccc[nH]3)sc12`, for which the IC50 in the experiment on Erythrocyte came out at 46.2 µg/mL (≈ 180 µM); in experiment [1] it was 42.6 µg/mL (≈ 166 µM).

`COc1ccc(/C=N\Nc2nc3cccc(C)c3s2)c(OC)c1`: the IC50 with Erythrocyte amounted to 68.1 µg/mL (≈ 208 µM); in experiment [1] it was 20.4 µg/mL (≈ 62.2 µM). `Cc1cccc2nc(N/N=C\c3ccc(Oc4ccccc4)cc3)sc12`: the IC50 came to 60.9 µg/mL (≈ 169 µM) in the experiment with Erythrocyte and 56.4 µg/mL (≈ 157 µM) in experiment [1]. On to `Cc1cccc2nc(N/N=C\c3ccc(O)cc3)sc12`, for which the figures for the IC50 (in the experiment with Erythrocyte; in experiment [1]) were 60 µg/mL (≈ 212 µM) and 26.3 µg/mL (≈ 92.9 µM), respectively. Taken in the same sequence, the figures for `Cc1cccc2nc(N/N=C\c3ccccc3)sc12` were 80.1 µg/mL (≈ 300 µM) and 84.1 µg/mL (≈ 315 µM). Regarding `COc1ccc(/C=N\Nc2nc3cccc(C)c3s2)cc1`, the IC50 in the experiment on Erythrocyte came to 72.7 µg/mL (≈ 244 µM); in experiment [1] it was 30.4 µg/mL (≈ 102 µM). The like results for `Cc1cccc2nc(N/N=C\c3ccc(O)c(Br)c3)sc12` were, in that order, 52.4 µg/mL (≈ 145 µM) and 48.1 µg/mL (≈ 133 µM).

Take `COc1cc(/C=N\Nc2nc3cccc(C)c3s2)ccc1OCc1ccccc1`: the IC50 was 66.2 µg/mL (≈ 164 µM) in the experiment on Erythrocyte and 42.9 µg/mL (≈ 106 µM) in experiment [1]. The like results for `Cc1cccc2nc(N/N=C\c3ccc(Br)cc3Br)sc12` were, in that order, 10.1 µg/mL (≈ 23.8 µM) and 66.1 µg/mL (≈ 156 µM). Consider `Cc1cccc2nc(N/N=C\c3ccc(O)cc3O)sc12`, for which the IC50 was 58.2 µg/mL (≈ 194 µM) in the experiment with Erythrocyte and 14.1 µg/mL (≈ 47.2 µM) in experiment [1]. As for `Cc1cccc2nc(N/N=C\c3ccc(F)cc3)sc12`, the IC50 stood at 32.1 µg/mL (≈ 113 µM) in the experiment on Erythrocyte and 66.1 µg/mL (≈ 232 µM) in experiment [1]. The like results for `CC/C=N/Nc1nc2cccc(C)c2s1` were, in that order, 78.5 µg/mL (≈ 358 µM) and 80.2 µg/mL (≈ 366 µM).

On to `Cc1cccc2nc(N/N=C\c3ccc(F)cc3F)sc12`, for which the IC50 in the experiment on Erythrocyte amounted to 16.1 µg/mL (≈ 53.2 µM); in experiment [1], 70.6 µg/mL (≈ 233 µM). Taken in the same sequence, the figures for `Cc1cccc2nc(N/N=C\c3ccc(Cl)cc3)sc12` were 28.7 µg/mL (≈ 95.2 µM) and 68.2 µg/mL (≈ 226 µM).

As for `Cc1cccc2nc(N/N=C/c3cc4ccccc4[nH]3)sc12`, the results for the IC50 (in the experiment on Erythrocyte; in experiment [1]) were 30.2 µg/mL (≈ 98.5 µM) and 28.1 µg/mL (≈ 91.8 µM), respectively. For the compound `COc1ccc2[nH]c([S+]([O-])Cc3ncc(C)c(OC)c3C)nc2c1` (configuration not stated) [OMEPRAZOLE], the IC50 in experiment [1] is 46.1 µg/mL (≈ 134 µM). For the compound `Cc1ccc(/C=N\Nc2nc3cccc(C)c3s2)cc1`, the IC50 with Erythrocyte was determined as 54.3 µg/mL (≈ 193 µM); in experiment [1] it was 34.2 µg/mL (≈ 121 µM).

Turning to `Cc1cccc2nc(N/N=C\c3ccc([N+](=O)[O-])cc3[N+](=O)[O-])sc12`, the IC50 in the experiment with Erythrocyte stood at 12.7 µg/mL (≈ 35.7 µM); in experiment [1], 80.6 µg/mL (≈ 226 µM). Taken in the same sequence, the figures for `Cc1cccc2nc(N/N=C\c3ccncc3)sc12` were 54.2 µg/mL (≈ 202 µM) and 40.2 µg/mL (≈ 150 µM). The like results for `CCCCCC/C=N/Nc1nc2cccc(C)c2s1` were, in that order, 82.2 µg/mL (≈ 298 µM) and 72.1 µg/mL (≈ 262 µM). In the case of `Cc1cccc2nc(N/N=C\c3ccc(Br)cc3)sc12`, the IC50 with Erythrocyte stood at 20.1 µg/mL (≈ 58 µM); in experiment [1], 60.1 µg/mL (≈ 174 µM). Take `COc1ccc2c(c1)c(CC(=O)O)c(C)n2C(=O)c1ccc(Cl)cc1` [INDOMETHACIN]: in the experiment on Erythrocyte, the IC50 was 40 µg/mL (≈ 112 µM).
